This passage reports Dose, Concentration and Activity results from ChEMBL document CHEMBL1123430, “Potential tumor- or organ-imaging agents. 26. Polyiodinated 2-substituted triacylglycerols as hepatographic agents” (J Med Chem, 1986).

The test system of data set [1] is Rattus norvegicus. The data set can be described thus: Distribution of radioactivity of radiolabeled compound in blood of female rats 5 minutes after intravenous administration. The format is ADME, organism-based. The note with it: in vivo.
In data set [2] the test system is Rattus norvegicus. The data set can be described thus: Distribution of radioactivity of radiolabeled compound in heart of female rats 30 minutes after intravenous administration. It counts as ADME, organism-based. Particulars: in vivo, 0.5 h.
The subject of data set [3] is Rattus norvegicus. The data set can be described thus: Distribution of radioactivity of radiolabeled compound in blood of female rats 30 minutes after intravenous administration. It counts as ADME, organism-based. The note with it: in vivo, 0.5 h.
Data set [4] relates to Rattus norvegicus. The data set can be described thus: Distribution of radioactivity of radiolabeled compound in heart of female rats 5 minutes after intravenous administration. The format is ADME, organism-based. The note with it: in vivo.
The subject of data set [5] is Rattus norvegicus. The data set can be described thus: Distribution of radioactivity of radiolabeled compound in kidney of female rats 30 minutes after intravenous administration. It counts as ADME, organism-based. Particulars: in vivo, 0.5 h.
The test system of data set [6] is Rattus norvegicus. Briefly: Distribution of radioactivity of radiolabeled compound in kidney of female rats 5 minutes after intravenous administration. It counts as ADME, organism-based. The note with it: in vivo.
Data set [7] deals with Rattus norvegicus. Briefly: Distribution of radioactivity of radiolabeled compound in liver of female rats 30 minutes after intravenous administration. Particulars: in vivo, 0.5 h. The format is ADME, organism-based.
The subject of data set [8] is Rattus norvegicus. Briefly: Distribution of radioactivity of radiolabeled compound in liver of female rats 5 minutes after intravenous administration at. It counts as ADME, organism-based. Particulars: in vivo.
The subject of data set [9] is Rattus norvegicus. Briefly: Distribution of radioactivity of radiolabeled compound in lung of female rats 30 minutes after intravenous administration. The format is ADME, organism-based. Particulars: in vivo, 0.5 h.
Data set [10] concerns Rattus norvegicus. The data set can be described thus: Distribution of radioactivity of radiolabeled compound in lung of female rats 5 minutes after intravenous administration. It counts as ADME, organism-based. Particulars: in vivo.
Data set [11] concerns Rattus norvegicus. The data set can be described thus: Polyacrylamide Gel Electrophoresis (PAGE) analysis of rat plasma 30 min after intravenous administration of radiolabeled in low-density lipoprotein. The format is functional, organism-based. The procedure, abridged:
(§1)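 Gels were sectioned and counted in a γ counter. Radioactivity in each band (stacking gel, LDL, HDL, albumin, below albumin) is expressed as a percentage of the total radioactivity applied to the gel, ± SEM, n = 3-5.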

Data set [12] deals with Rattus norvegicus. Briefly: Polyacrylamide Gel Electrophoresis (PAGE) analysis of rat plasma 5 minutes after intravenous administration of radiolabeled compound (below albumin ). The format is functional, organism-based. The procedure, abridged:
(§2)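 ¹²⁵I-labeled compound, radioiodinated by exchange in a pivalic acid melt, solubilized in normal saline with Tween 20 and given iv to adult female Sprague–Dawley rats (200–250 g), 5–30 μCi/animal, 3–4 rats per time point. Plasma was run on polyacrylamide gels. Gels were sectioned and gamma counted. Radioactivity per band (stacking gel, LDL, HDL, albumin, below albumin) is given as % of total applied; mean ± SEM, n = 3-5.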

The subject of data set [13] is Rattus norvegicus. Briefly: Polyacrylamide Gel Electrophoresis (PAGE) analysis of rat plasma 5 minutes after intravenous administration of radiolabeled compound in high density lipoprotein. The format is functional, organism-based. The procedure, abridged:
as §2

The test system of data set [14] is Rattus norvegicus. Briefly: Polyacrylamide Gel Electrophoresis (PAGE) analysis of rat plasma 5 minutes after intravenous administration of radiolabeled in low-density lipoprotein. It counts as functional, organism-based. The procedure, abridged: as §2
For data set [15], the system named is Rattus norvegicus. Briefly: Polyacrylamide Gel Electrophoresis (PAGE) analysis of rat plasma 5 minutes after intravenous administration of radiolabeled in stacking gel. It counts as functional, organism-based. The procedure, abridged:
as §2

Data set [16] concerns Rattus norvegicus. The data set can be described thus: Polyacrylamide Gel Electrophoresis (PAGE) analysis of rat plasma 5 min after intravenous administration of radiolabeled compound in albumin. The format is functional, organism-based. The procedure, abridged: as §1
Data set [17] deals with Rattus norvegicus. Briefly: Polyacrylamide Gel Electrophoresis (PAGE) analysis of rat plasma 30 min after intravenous administration of radiolabeled compound (below albumin ). The format is functional, organism-based. The procedure, abridged: as §1
Data set [18] has as its system Rattus norvegicus. The data set can be described thus: Polyacrylamide Gel Electrophoresis (PAGE) analysis of rat plasma 30 min after intravenous administration of radiolabeled compound at concentration of high density. The format is functional, organism-based. The procedure, abridged: as §1
Data set [19] has as its system Rattus norvegicus. The data set can be described thus: Polyacrylamide Gel Electrophoresis (PAGE) analysis of rat plasma 30 min after intravenous administration of radiolabeled compound concentration of stacking gel. The format is functional, organism-based. The procedure, abridged: as §1
The test system of data set [20] is Rattus norvegicus. Briefly: Polyacrylamide Gel Electrophoresis (PAGE) analysis of rat plasma 30 min after intravenous administration of radiolabeled compound in albumin. It counts as functional, organism-based. The procedure, abridged:
as §1

The subject of data set [21] is Rattus norvegicus. Briefly: Distribution of radioactivity of radiolabeled compound in heart of female rats 30 minutes after intravenous administration at. The format is ADME, organism-based. Particulars: in vivo, 0.5 h.
Data set [22] concerns Rattus norvegicus. Briefly: Distribution of radioactivity of radiolabeled compound in liver of female rats 5 minutes after intravenous administration. The format is ADME, organism-based. Particulars: in vivo.
The test system of data set [23] is Rattus norvegicus. The data set can be described thus: Percentage […]/CH3OH extract of the radiolabeled compound in rat liver 30 minutes after iv administration. The format is functional. The procedure, abridged: (§3)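 Liver and plasma were taken at 5 or 30 min. Plasma was extracted by a modified Folch procedure, and liver was homogenized and extracted. Extracts were run on TLC in hexane/ethyl acetate (5:2) for esters or THF/hexane (1:1) for acids, with unlabeled compound as reference. Plates were cut into 1-cm strips and counted. Values are percent ± SEM, n = 3-5.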

Data set [24] relates to Rattus norvegicus. The data set can be described thus: Percentage […]/CH3OH extract of the radiolabeled compound in rat liver 5 minutes after iv administration. The format is functional. The procedure, abridged:
as §3

Data set [25] deals with Rattus norvegicus. Briefly: Percentage […]/CH3OH extract of the radiolabeled compound in rat plasma 30 minutes after iv administration. It counts as functional. The procedure, abridged: as §3
Data set [26] concerns Rattus norvegicus. Briefly: Percentage […]/CH3OH extract of the radiolabeled compound in rat plasma 5 minutes after iv administration. The format is functional. The procedure, abridged: as §3
The subject of data set [27] is Rattus norvegicus. The data set can be described thus: Percentage parent compound in rat liver 30 minutes after iv administration of the radiolabeled compound by thin-layer chromatography. It counts as functional. The procedure, abridged:
as §3

Data set [28] has as its system Rattus norvegicus. Briefly: Percentage parent compound in rat liver 5 minutes after iv administration of the radiolabeled compound by thin-layer chromatography. It counts as functional. The procedure, abridged: as §3
The test system of data set [29] is Rattus norvegicus. Briefly: Percentage parent compound in rat plasma 30 minutes after iv administration of the radiolabeled compound by thin-layer chromatography. The format is functional. The procedure, abridged:
as §3

The test system of data set [30] is Rattus norvegicus. Briefly: Percentage parent compound in rat plasma 5 minutes after iv administration of the radiolabeled compound by thin-layer chromatography. It counts as functional. The procedure, abridged:
as §3

Data set [31] concerns Rattus norvegicus. The data set can be described thus: Polyacrylamide Gel Electrophoresis (PAGE) analysis of rat plasma 30 minutes after intravenous administration of radiolabeled compound in high density lipoprotein. It counts as functional, organism-based. The procedure, abridged:
as §1

Data set [32] has as its system Rattus norvegicus. The data set can be described thus: Polyacrylamide Gel Electrophoresis (PAGE) analysis of rat plasma 30 min after intravenous administration of radiolabeled compound in low-density lipoprotein. It counts as functional, organism-based. The procedure, abridged:
as §1

Data set [33] deals with Rattus norvegicus. The data set can be described thus: Polyacrylamide Gel Electrophoresis (PAGE) analysis of rat plasma 30 min after intravenous administration of radiolabeled compound in stacking gel. It counts as functional, organism-based. The procedure, abridged:
as §1

Data set [34] has as its system Rattus norvegicus. Briefly: Polyacrylamide Gel Electrophoresis (PAGE) analysis of rat plasma 5 minutes after intravenous administration of radiolabeled compound in low-density lipoprotein. It counts as functional, organism-based. The procedure, abridged: as §2
Data set [35] deals with Rattus norvegicus. The data set can be described thus: Polyacrylamide Gel Electrophoresis (PAGE) analysis of rat plasma 5 minutes after intravenous administration of radiolabeled compound in stacking gel. The format is functional, organism-based. The procedure, abridged:
as §2

In data set [36] the test system is Rattus norvegicus. The data set can be described thus: Polyacrylamide Gel Electrophoresis (PAGE) analysis of rat plasma 5 min after intravenous administration of radiolabeled compound (below albumin). It counts as functional, organism-based. The procedure, abridged: as §1
Data set [37] relates to Rattus norvegicus. Briefly: Polyacrylamide Gel Electrophoresis (PAGE) analysis of rat plasma 30 min after intravenous administration of radiolabeled compound (below albumin). It counts as functional, organism-based. The procedure, abridged: as §1

For `Nc1c(I)cc(I)c(CCCCCCCCCCCC(=O)O)c1I`, the Dose in the data set with Rattus norvegicus [1] turned out to be 1.21%; in the data set on Rattus norvegicus [2], 0.73%; with Rattus norvegicus [3] it was 1.06%; in the data set on Rattus norvegicus [4], 1.15%; in the data set on Rattus norvegicus [5] it was 1.46%; in the data set with Rattus norvegicus [6] it was 0.77%. For the same molecule, the Dose with Rattus norvegicus [7] was determined as 3.63%; with Rattus norvegicus [8], 6.96%; in the data set with Rattus norvegicus [9], 0.66%; in the data set on Rattus norvegicus [10], 0.95%. Also, the Concentration came to 3.8 in the data set on Rattus norvegicus [11]; 4.8 in the data set on Rattus norvegicus [12]; 8 in the data set with Rattus norvegicus [13]; 1 in the data set with Rattus norvegicus [14]; 1.5% in the data set on Rattus norvegicus [15]; 84.6 with Rattus norvegicus [16]. Further, the Concentration with Rattus norvegicus [17] amounted to 26.3; in the data set with Rattus norvegicus [18] it was 5.6; in the data set with Rattus norvegicus [19] it was 11.2; in the data set on Rattus norvegicus [20] it was 54.4.

For the molecule `CCCCCCCCCCCCCCCC(=O)OCC(COC(=O)CCCCCCCCCCCCCCC)OC(=O)CCCCCCCCCCCCCCCCc1c(I)cc(I)c(N)c1I`, the Dose worked out at 2.5% in the data set with Rattus norvegicus [1]; 0.74% in the data set with Rattus norvegicus [21]; 1.42% in the data set with Rattus norvegicus [3]; 0.49% in the data set on Rattus norvegicus [4]; 1.29% in the data set with Rattus norvegicus [5]; 0.42% in the data set with Rattus norvegicus [6]. The Dose in the data set on Rattus norvegicus [7] is recorded as 5.97%; in the data set with Rattus norvegicus [22] it was 4.07%; with Rattus norvegicus [9] it was 1.72%; in the data set with Rattus norvegicus [10], 3.16%. Besides, the Activity was determined as 47.2% in the data set on Rattus norvegicus [23]; 44.3% in the data set on Rattus norvegicus [24]; 71.3% in the data set with Rattus norvegicus [25]; 83.8% with Rattus norvegicus [26]; 40.8% in the data set on Rattus norvegicus [27]; 24% in the data set with Rattus norvegicus [28]. Besides, the Activity is 23.8% in the data set with Rattus norvegicus [29] and 32.6% in the data set on Rattus norvegicus [30]. Besides, the Concentration is 27% with Rattus norvegicus [31]; 8.6 in the data set with Rattus norvegicus [32]; 10.9 in the data set on Rattus norvegicus [33]; 48.1 in the data set on Rattus norvegicus [13]; 12.6% in the data set with Rattus norvegicus [34]; 4.6% in the data set on Rattus norvegicus [35]. Besides, the Concentration in the data set with Rattus norvegicus [36] was found to be 2.7; in the data set on Rattus norvegicus [16] it was 32.1; in the data set on Rattus norvegicus [37], 9; in the data set on Rattus norvegicus [20], 44.6.
